Results taken from ChEMBL document CHEMBL2163282, “Discovery and characterization of AZD9272 and AZD6538-Two novel mGluR5 negative allosteric modulators selected for clinical development” (Bioorg Med Chem Lett, 2012).
Converted amounts (≈) assume the structure as drawn. The source made the active and inactive calls. The calls are words filed in the database; no cut-off is given here.

Columns and labels:
[1] = molecular target: Metabotropic glutamate receptor 4 (Homo sapiens) (UniProt Q14833); assay: Antagonist activity at mGluR4 assessed as effect on intracellular Ca2+ level up to 30 uM by cell based FLIPR assay; assay type: functional
How it was run: (§1)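 Each of the seven other mGluR subtypes was tested at concentrations up to 30 µM. Agonist, antagonist and positive allosteric modulator modes were each assessed. Read-out was the change in intracellular Ca2+ on FLIPR.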

[2] = Volume of distribution at steady state in Sprague-Dawley rat at 3 umol/kg, iv; assay type: ADME, organism-based; settings: in vivo, read-out: Vdss
How it was run: (§2)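 Male rats (n = 3) received a single intravenous dose of 3 µmol/kg. Vehicle was 40% w/w dimethylacetamide/40% w/w PEG 400/20% w/w water. Plasma drug was measured after liquid–liquid extraction by reversed-phase LC with APCI or ESI tandem MS.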

[3] = Terminal half life in Sprague-Dawley rat at 3 umol/kg, iv; assay type: ADME, organism-based; settings: in vivo, read-out: beta t1/2 (converted); how it was run: as §2
[4] = molecular target: T1, Metabotropic glutamate receptor 5 (Homo sapiens, UniProt P41594); assay: Negative allosteric modulation of human recombinant mGluR5 expressed in HEK293 cells expressing GLAST assessed as inhibition of DHPG-induced intracellular Ca2+ level at 0.001 to 3 uM after 30 mins by FLIPR assay; assay type: functional, cell-based
[5] = molecular target: Metabotropic glutamate receptor 1 (Homo sapiens) (UniProt Q13255); assay: Positive allosteric modulation of mGluR1 assessed as effect on intracellular Ca2+ level up to 30 uM by cell based FLIPR assay; assay type: functional; how it was run: as §1
[6] = Plasma protein binding in Sprague-Dawley rat after 6 hrs by equilibrium dialysis method; assay type: ADME, cell-free; settings: read-out: PPB (converted)
[7] = molecular target: Metabotropic glutamate receptor 7 (Homo sapiens) (UniProt Q14831); assay: Agonist activity at mGluR7 assessed as effect on intracellular Ca2+ level up to 30 uM by cell based FLIPR assay; assay type: functional; how it was run: as §1
[8] = molecular target: Metabotropic glutamate receptor 5 (Rattus norvegicus, UniProt P31424); assay: (§3) Negative allosteric modulation of rat recombinant mGluR5 expressed in HEK293 cells expressing GLAST assessed as inhibition of DHPG-induced intracellular Ca2+ level after 30 mins by FLIPR assay; assay type: functional, cell-based
How it was run: (§4)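 Human or rat mGluR5 expressed recombinantly in HEK293 cells that constitutively express the glutamate/aspartate transporter (mGluR5-GHEK). Intracellular Ca2+ rise evoked by DHPG was read on FLIPR. Potency was taken from test-compound inhibition of that response. Mean of 3 separate experiments.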

[9] = molecular target: Metabotropic glutamate receptor 5 (Rattus norvegicus) (UniProt P31424); assay: as §3; assay type: functional, cell-based; how it was run: as §4
[10] = molecular target: Metabotropic glutamate receptor 1 (Homo sapiens) (UniProt Q13255); assay: Agonist activity at mGluR1 assessed as effect on intracellular Ca2+ level up to 30 uM by cell based FLIPR assay; assay type: functional; how it was run: as §1
[11] = molecular target: Metabotropic glutamate receptor 3 (Homo sapiens) (UniProt Q14832); assay: Agonist activity at mGluR3 assessed as effect on intracellular Ca2+ level up to 30 uM by cell based FLIPR assay; assay type: functional; how it was run: as §1
[12] = Tmax in Sprague-Dawley rat at 3 umol/kg, po; assay type: ADME, organism-based; settings: in vivo
How it was run: (§5)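 Male rats (n = 3) received a single oral dose of 3 µmol/kg. Vehicle was Polyvidon K30 1.7 mg/ml, sodium lauryl sulphate 0.34 mg/ml and glycerin 25.0 mg/ml in water. Plasma levels were measured by liquid–liquid extraction and reversed-phase LC-MS/MS (APCI or ESI).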

[13] = molecular target: Metabotropic glutamate receptor 7 (Homo sapiens) (UniProt Q14831); assay: Antagonist activity at mGluR7 assessed as effect on intracellular Ca2+ level up to 30 uM by cell based FLIPR assay; assay type: functional; how it was run: as §1
[14] = molecular target: Metabotropic glutamate receptor 6 (Homo sapiens) (UniProt O15303); assay: Positive allosteric modulation of mGluR6 assessed as effect on intracellular Ca2+ level up to 30 uM by cell based FLIPR assay; assay type: functional; how it was run: as §1
[15] = Equilibrium solubility of the compound […]; assay type: physicochemical
How it was run: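 Solubility was measured by a dried-DMSO rapid-throughput method.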

[16] = molecular target: Metabotropic glutamate receptor 2 (Homo sapiens) (UniProt Q14416); assay: Positive allosteric modulation of mGluR2 assessed as effect on intracellular Ca2+ level up to 30 uM by cell based FLIPR assay; assay type: functional; how it was run: as §1
[17] = molecular target: Metabotropic glutamate receptor 3 (Homo sapiens) (UniProt Q14832); assay: Positive allosteric modulation of mGluR3 assessed as effect on intracellular Ca2+ level up to 30 uM by cell based FLIPR assay; assay type: functional; how it was run: as §1
[18] = Clearance in Sprague-Dawley rat at 3 umol/kg, iv; assay type: ADME, organism-based; settings: in vivo; how it was run: as §2
[19] = molecular target: Metabotropic glutamate receptor 2 (Homo sapiens) (UniProt Q14416); assay: Agonist activity at mGluR2 assessed as effect on intracellular Ca2+ level up to 30 uM by cell based FLIPR assay; assay type: functional; how it was run: as §1
[20] = molecular target: Metabotropic glutamate receptor 8 (Homo sapiens) (UniProt O00222); assay: Antagonist activity at mGluR8 assessed as effect on intracellular Ca2+ level up to 30 uM by cell based FLIPR assay; assay type: functional; how it was run: as §1
[21] = molecular target: Metabotropic glutamate receptor 4 (Homo sapiens) (UniProt Q14833); assay: Agonist activity at mGluR4 assessed as effect on intracellular Ca2+ level up to 30 uM by cell based FLIPR assay; assay type: functional; how it was run: as §1
[22] = molecular target: T1, Metabotropic glutamate receptor 5; assay: Noncompetitive inhibition of human mGluR5 expressed in HEK cells assessed as inhibition of DHPG-induced intracellular Ca2+ level at 10 to 300 nM after 30 mins by FLIPR assay; assay type: functional, cell-based; settings: HEK293
How it was run: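 Human mGluR5-GHEK cells on FLIPR: DHPG concentration–response curves run at increasing modulator concentrations, intracellular Ca2+ read-out; shifts in DHPG potency and maximal response evaluated for non-competitive interaction.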

[23] = molecular target: Metabotropic glutamate receptor 3 (Homo sapiens) (UniProt Q14832); assay: Antagonist activity at mGluR3 assessed as effect on intracellular Ca2+ level up to 30 uM by cell based FLIPR assay; assay type: functional; how it was run: as §1
[24] = molecular target: Metabotropic glutamate receptor 8 (Homo sapiens) (UniProt O00222); assay: Positive allosteric modulation of mGluR8 assessed as effect on intracellular Ca2+ level up to 30 uM by cell based FLIPR assay; assay type: functional; how it was run: as §1
[25] = molecular target: Metabotropic glutamate receptor 7 (Homo sapiens) (UniProt Q14831); assay: Positive allosteric modulation of mGluR7 assessed as effect on intracellular Ca2+ level up to 30 uM by cell based FLIPR assay; assay type: functional; how it was run: as §1
[26] = molecular target: Metabotropic glutamate receptor 2 (Homo sapiens) (UniProt Q14416); assay: Antagonist activity at mGluR2 assessed as effect on intracellular Ca2+ level up to 30 uM by cell based FLIPR assay; assay type: functional; how it was run: as §1
[27] = molecular target: Metabotropic glutamate receptor 6 (Homo sapiens) (UniProt O15303); assay: Antagonist activity at mGluR6 assessed as effect on intracellular Ca2+ level up to 30 uM by cell based FLIPR assay; assay type: functional; how it was run: as §1
[28] = molecular target: T1, Metabotropic glutamate receptor 5; assay: Negative allosteric modulation of human recombinant mGluR5 expressed in HEK293 cells expressing GLAST assessed as inhibition of DHPG-induced intracellular Ca2+ level after 30 mins by FLIPR assay
[29] = Cmax in Sprague-Dawley rat at 3 umol/kg, po; assay type: ADME, organism-based; set-up: dose 3 umol/kg, route oral; settings: in vivo; how it was run: as §5
[30] = Ratio of drug level in brain to plasma of Sprague-Dawley rat at 3 umol/kg, po; assay type: ADME; settings: read-out: BPR
How it was run: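 Rats were given an oral dose of 3 µmol/kg. Total brain exposure was compared with plasma exposure to give a brain-to-plasma ratio.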

[31] = molecular target: Metabotropic glutamate receptor 1 (Homo sapiens) (UniProt Q13255); assay: Antagonist activity at mGluR1 assessed as effect on intracellular Ca2+ level up to 30 uM by cell based FLIPR assay; assay type: functional; how it was run: as §1
[32] = Intrinsic clearance in rat liver microsomes; assay type: ADME, Microsome; settings: read-out: CLH
How it was run: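 Intrinsic clearance was determined in human or rat microsomes and expressed per min per mg protein.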

Chain of Metabotropic glutamate receptor 2 (Homo sapiens) (Q14416 19-872 limits assumed): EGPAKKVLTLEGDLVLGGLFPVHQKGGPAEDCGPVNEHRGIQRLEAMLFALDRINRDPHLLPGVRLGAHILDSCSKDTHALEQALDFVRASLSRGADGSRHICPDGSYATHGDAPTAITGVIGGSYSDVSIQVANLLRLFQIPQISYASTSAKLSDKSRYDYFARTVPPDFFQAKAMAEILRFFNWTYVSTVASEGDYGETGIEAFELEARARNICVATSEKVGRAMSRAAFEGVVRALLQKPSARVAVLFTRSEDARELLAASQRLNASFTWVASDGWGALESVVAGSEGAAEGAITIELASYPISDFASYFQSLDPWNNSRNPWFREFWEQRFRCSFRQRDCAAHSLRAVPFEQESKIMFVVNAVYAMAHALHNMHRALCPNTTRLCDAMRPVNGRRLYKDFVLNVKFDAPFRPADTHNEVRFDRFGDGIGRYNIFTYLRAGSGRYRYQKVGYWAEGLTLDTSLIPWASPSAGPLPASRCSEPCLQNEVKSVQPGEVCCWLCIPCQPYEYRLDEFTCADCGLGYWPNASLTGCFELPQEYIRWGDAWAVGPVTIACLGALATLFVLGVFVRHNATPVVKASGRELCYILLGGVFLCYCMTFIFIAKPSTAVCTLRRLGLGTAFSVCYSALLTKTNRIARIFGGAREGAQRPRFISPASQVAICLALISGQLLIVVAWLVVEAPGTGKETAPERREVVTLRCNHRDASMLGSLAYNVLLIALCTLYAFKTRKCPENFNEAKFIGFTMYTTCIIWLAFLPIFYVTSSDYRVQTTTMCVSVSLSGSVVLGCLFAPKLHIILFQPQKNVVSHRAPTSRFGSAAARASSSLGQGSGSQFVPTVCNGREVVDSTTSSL
Chain of Metabotropic glutamate receptor 6 (Homo sapiens) (O15303 whole entry): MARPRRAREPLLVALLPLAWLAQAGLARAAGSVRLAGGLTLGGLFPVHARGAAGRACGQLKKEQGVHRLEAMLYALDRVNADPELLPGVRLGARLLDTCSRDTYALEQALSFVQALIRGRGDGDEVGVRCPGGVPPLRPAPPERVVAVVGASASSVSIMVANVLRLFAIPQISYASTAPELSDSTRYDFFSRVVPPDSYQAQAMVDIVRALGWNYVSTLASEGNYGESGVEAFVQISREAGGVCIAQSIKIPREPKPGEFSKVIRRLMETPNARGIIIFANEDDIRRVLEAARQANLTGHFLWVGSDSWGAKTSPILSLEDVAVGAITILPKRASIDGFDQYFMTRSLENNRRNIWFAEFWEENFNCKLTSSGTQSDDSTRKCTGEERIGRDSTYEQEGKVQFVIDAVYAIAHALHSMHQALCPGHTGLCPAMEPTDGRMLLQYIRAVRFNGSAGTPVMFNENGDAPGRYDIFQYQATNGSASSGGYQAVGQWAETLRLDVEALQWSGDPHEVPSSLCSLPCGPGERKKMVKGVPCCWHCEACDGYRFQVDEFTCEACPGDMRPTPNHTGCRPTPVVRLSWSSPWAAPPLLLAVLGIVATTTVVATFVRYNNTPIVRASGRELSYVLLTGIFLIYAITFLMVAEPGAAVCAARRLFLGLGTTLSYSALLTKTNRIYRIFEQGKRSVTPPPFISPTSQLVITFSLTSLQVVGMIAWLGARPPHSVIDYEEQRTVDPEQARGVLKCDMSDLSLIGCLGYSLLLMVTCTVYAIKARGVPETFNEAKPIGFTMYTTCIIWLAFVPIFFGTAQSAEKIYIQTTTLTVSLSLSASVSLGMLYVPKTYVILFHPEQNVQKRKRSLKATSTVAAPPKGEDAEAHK
Chain of Metabotropic glutamate receptor 7 (Homo sapiens) (Q14831 whole entry): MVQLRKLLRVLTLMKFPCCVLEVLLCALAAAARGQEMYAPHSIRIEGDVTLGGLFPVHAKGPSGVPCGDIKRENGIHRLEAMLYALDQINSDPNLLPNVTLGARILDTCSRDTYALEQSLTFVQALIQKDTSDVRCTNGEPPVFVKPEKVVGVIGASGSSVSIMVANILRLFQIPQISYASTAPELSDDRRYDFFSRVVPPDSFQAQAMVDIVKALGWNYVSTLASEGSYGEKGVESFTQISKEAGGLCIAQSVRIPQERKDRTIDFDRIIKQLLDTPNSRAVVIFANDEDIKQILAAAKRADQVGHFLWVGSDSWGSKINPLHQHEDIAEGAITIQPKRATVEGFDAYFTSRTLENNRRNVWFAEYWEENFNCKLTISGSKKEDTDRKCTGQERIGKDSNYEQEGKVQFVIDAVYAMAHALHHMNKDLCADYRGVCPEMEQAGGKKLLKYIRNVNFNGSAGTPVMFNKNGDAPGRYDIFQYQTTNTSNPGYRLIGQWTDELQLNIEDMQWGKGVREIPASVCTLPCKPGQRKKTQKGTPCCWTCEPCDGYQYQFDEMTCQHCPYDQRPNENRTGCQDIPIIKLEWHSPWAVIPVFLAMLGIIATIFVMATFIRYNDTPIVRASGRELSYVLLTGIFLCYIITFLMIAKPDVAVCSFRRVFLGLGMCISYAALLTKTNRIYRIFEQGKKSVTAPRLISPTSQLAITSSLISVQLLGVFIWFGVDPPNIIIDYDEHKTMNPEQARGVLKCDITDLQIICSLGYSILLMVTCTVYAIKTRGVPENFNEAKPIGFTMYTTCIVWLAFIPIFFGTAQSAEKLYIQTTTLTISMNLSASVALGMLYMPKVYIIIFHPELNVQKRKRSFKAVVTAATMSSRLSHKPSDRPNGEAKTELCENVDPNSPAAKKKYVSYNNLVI
Chain of Metabotropic glutamate receptor 4 (Homo sapiens) (Q14833 whole entry): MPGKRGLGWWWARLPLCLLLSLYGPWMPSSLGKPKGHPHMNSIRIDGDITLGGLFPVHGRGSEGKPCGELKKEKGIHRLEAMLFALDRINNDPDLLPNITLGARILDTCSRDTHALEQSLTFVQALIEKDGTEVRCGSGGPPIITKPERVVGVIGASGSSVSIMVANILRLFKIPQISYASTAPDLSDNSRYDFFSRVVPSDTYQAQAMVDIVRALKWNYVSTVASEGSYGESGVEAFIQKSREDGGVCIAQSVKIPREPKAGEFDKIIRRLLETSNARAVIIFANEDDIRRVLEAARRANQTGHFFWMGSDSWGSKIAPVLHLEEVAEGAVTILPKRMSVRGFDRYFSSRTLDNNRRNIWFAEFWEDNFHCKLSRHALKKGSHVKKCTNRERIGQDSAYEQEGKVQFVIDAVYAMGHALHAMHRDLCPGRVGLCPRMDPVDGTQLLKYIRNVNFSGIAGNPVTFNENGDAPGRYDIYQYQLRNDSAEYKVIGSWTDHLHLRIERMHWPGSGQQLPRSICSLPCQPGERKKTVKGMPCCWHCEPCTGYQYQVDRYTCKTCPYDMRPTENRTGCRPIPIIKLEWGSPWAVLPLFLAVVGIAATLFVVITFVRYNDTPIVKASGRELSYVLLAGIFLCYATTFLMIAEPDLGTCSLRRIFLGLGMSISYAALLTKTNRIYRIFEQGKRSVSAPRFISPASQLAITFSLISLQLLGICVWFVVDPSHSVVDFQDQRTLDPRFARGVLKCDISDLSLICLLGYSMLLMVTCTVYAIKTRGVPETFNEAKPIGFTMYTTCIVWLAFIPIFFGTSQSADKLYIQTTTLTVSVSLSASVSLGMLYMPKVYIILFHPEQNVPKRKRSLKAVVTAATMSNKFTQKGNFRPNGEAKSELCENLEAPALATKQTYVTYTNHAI
Chain of Metabotropic glutamate receptor 8 (Homo sapiens) (O00222 whole entry): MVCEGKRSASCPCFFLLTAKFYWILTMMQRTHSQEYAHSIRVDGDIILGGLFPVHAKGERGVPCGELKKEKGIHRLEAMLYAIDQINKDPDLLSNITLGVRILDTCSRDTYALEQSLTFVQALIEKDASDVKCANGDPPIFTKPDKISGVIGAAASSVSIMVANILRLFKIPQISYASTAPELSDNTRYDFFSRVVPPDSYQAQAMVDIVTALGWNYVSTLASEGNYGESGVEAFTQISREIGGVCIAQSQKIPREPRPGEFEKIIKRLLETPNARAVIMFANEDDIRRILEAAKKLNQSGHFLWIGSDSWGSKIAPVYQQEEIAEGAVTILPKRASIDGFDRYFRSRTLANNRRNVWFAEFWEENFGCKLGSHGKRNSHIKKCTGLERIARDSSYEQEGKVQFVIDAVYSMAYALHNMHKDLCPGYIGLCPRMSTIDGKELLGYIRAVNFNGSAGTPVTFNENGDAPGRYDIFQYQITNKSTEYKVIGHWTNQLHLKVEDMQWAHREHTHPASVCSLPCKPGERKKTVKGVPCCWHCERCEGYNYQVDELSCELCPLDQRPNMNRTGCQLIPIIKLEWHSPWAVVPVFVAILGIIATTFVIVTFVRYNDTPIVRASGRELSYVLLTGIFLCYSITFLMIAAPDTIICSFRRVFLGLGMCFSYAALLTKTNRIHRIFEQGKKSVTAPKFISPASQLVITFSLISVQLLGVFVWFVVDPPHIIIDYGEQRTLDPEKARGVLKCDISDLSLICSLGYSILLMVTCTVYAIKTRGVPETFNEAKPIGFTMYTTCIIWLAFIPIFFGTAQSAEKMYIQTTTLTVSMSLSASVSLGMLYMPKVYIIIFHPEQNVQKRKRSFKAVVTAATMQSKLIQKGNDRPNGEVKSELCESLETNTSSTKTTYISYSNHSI

Structure (SMILES) | inhibition [1] [%] | Vd [2] [L/kg] | half-life [3] [h] | inhibition [4] [%] | Activity [5] [%] | fraction unbound at 6 h [6] | Activity [7] [%] | IC50 [8] [nM] | inhibition [9] | Activity [10] [%] | Activity [11] [%] | Tmax [12] [h] | inhibition [13] [%] | Activity [14] [%] | solubility [15] [µM] | Activity [16] [%] | Activity [17] [%] | clearance [18] [mL/min/kg] | Activity [19] [%] | inhibition [20] [%] | other results
N#Cc1ccc(-c2noc(-c3cc(F)cc(C#N)c3)n2)nc1 | < 50 | 2 | 5.6 | 100 | < 50 | 0.23 | < 50 | 3.2 | Dose-dependent effect | < 50 | < 50 | 3 | < 50 | < 50 | 16.1 (≈ 4.69 µg/mL) | < 50 | < 50 | 4 | < 50 | < 50 | Activity [21]: < 50%; inhibition [22]: Active; inhibition [23]: < 50%; Activity [24]: < 50%; Activity [25]: < 50%; inhibition [26]: < 50%; inhibition [27]: < 50%; inhibition [28]: Dose-dependent effect; Cmax [29]: 500 nM; Kp [30]: 1; inhibition [31]: < 50%; microsomal CLint [32]: 6 µL/min/mg
N#Cc1cc(F)cc(-c2nc(-c3ccc(F)cn3)no2)c1 | < 50 | 1.6 | 2.5 | 100 | < 50 | 0.2 | < 50 | 2.6 | Dose-dependent effect | < 50 | < 50 | 4 | < 50 | < 50 | 4.2 (≈ 1.19 µg/mL) | < 50 | < 50 | 5.17 | < 50 | < 50 | Activity [21]: < 50%; inhibition [22]: Active; inhibition [23]: < 50%; Activity [24]: < 50%; Activity [25]: < 50%; inhibition [26]: < 50%; inhibition [27]: < 50%; inhibition [28]: Dose-dependent effect; Cmax [29]: 460 nM; Kp [30]: 1; inhibition [31]: < 50%; microsomal CLint [32]: 10 µL/min/mg
